From ChEMBL document CHEMBL1139778, “Synthesis and biological evaluation of cinnamyl compounds as potent antitumor agents” (Bioorg Med Chem Lett, 2007)
Each block holds one compound with its values, some of them ahead of it. The source made the active and inactive calls. The rule behind the calls is not given here.

How the values were obtained:
HCT-116 [1] = experiment: Growth inhibition of human HCT116 cells after 24 hrs by ELISA; format: functional; settings: HCT-116, 24 h
[2] = Growth inhibition of human […] cells after 24 hrs by ELISA; format: functional
NCI-H23 = experiment: Growth inhibition of human NCI-H23 cells after 24 hrs by ELISA; format: functional; settings: NCI-H23, 24 h
SK-OV-3 = experiment: Growth inhibition of human SKOV3 cells after 24 hrs by ELISA; format: functional; settings: SK-OV-3, 24 h
A549 = experiment: Growth inhibition of human A549 cells after 24 hrs by ELISA; format: functional; settings: A549, 24 h
HCT-116 [3] = experiment: Cell cycle arrest in human HCT116 cells assessed as accumulation at S phase at 30 uM after 24 hrs by flow cytometry; format: functional
Method in brief: (§1)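 After treatment, cells harvested at 24 h, trypsinized, washed with PBS, fixed overnight in ice-cold 70% EtOH, then treated with RNase A 100 µg/mL at 37 °C for 30 min. Stained with propidium iodide (final 50 µg/mL). DNA content of 20,000 fixed cells read by flow cytometry (FACScalibur); phase distribution from cell cycle modelling.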

HCT-116 [4] = experiment: Cell cycle arrest in human HCT116 cells assessed as accumulation at subG1 phase at 40 uM after 24 hrs by flow cytometry; format: functional; method in brief: as §1
SW-620 [5] = experiment: Cell cycle arrest in human SW620 cells assessed as accumulation at G2/M phase at 20 uM after 24 hrs by flow cytometry; format: functional; method in brief: as §1
HCT-116 [6] = experiment: Cell cycle arrest in human HCT116 cells assessed as accumulation at S phase at 40 uM after 24 hrs by flow cytometry; format: functional; method in brief: as §1
HCT-116 [7] = experiment: Cell cycle arrest in human HCT116 cells assessed as accumulation at G0/G1 phase at 20 uM after 24 hrs by flow cytometry; format: functional; method in brief: as §1
SW-620 [8] = experiment: Cell cycle arrest in human SW620 cells assessed as accumulation at subG1 phase at 40 uM after 24 hrs by flow cytometry; format: functional; method in brief: as §1
[9] = test system: SW620 (human colon adenocarcinoma); experiment: Induction of apoptosis in human SW620 cells at 30 uM after 24 hrs
SW-620 [10] = experiment: Antitumor activity against human SW620 cells in nude mouse assessed as tumor volume on day 7 at 50 mg/kg, […]; format: functional; settings: route intraperitoneal
HCT-116 [11] = experiment: Cell cycle arrest in human HCT116 cells assessed as accumulation at G0/G1 phase at 40 uM after 24 hrs by flow cytometry; format: functional; method in brief: as §1
HCT-116 [12] = experiment: Cell cycle arrest in human HCT116 cells assessed as accumulation at S phase at 20 uM after 24 hrs by flow cytometry; format: functional; method in brief: as §1
SW-620 [13] = experiment: Cell cycle arrest in human SW620 cells assessed as accumulation at G2/M phase at 30 uM after 24 hrs by flow cytometry; format: functional; method in brief: as §1
HCT-116 [14] = experiment: Cell cycle arrest in human HCT116 cells assessed as accumulation at G2/M phase at 30 uM after 24 hrs by flow cytometry; format: functional; method in brief: as §1
SW-620 [15] = experiment: Antitumor activity against human SW620 cells in nude mouse assessed as tumor volume on day 14 at 50 mg/kg, ip for 20 days; format: organism-based; design: dose 50 mg/kg, route intraperitoneal; settings: in vivo
Method in brief: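 SW620 human colon adenocarcinoma cells (3 × 10⁷ cells/mL) implanted subcutaneously in right flank of nude mice on day 0. Compound in 0.5% Tween 80 given ip at 50 mg/kg per day; vehicle control and doxifluridine 50 mg/kg reference; 8 mice per group. Tumor volume estimated as length × width × height/2; mice sacrificed on day 14.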

SW-620 [16] = experiment: Cell cycle arrest in human SW620 cells assessed as accumulation at G0/G1 phase at 40 uM after 24 hrs by flow cytometry; format: functional; method in brief: as §1
SW-620 [17] = experiment: Cell cycle arrest in human SW620 cells assessed as accumulation at G2/M phase at 40 uM after 24 hrs by flow cytometry; format: functional; method in brief: as §1
SW-620 [18] = experiment: Cell cycle arrest in human SW620 cells assessed as accumulation at G0/G1 phase at 30 uM after 24 hrs by flow cytometry; format: functional; method in brief: as §1
HCT-116 [19] = experiment: Cell cycle arrest in human HCT116 cells assessed as accumulation at subG1 phase at 20 uM after 24 hrs by flow cytometry; format: functional; method in brief: as §1
HCT-116 [20] = experiment: Cell cycle arrest in human HCT116 cells assessed as accumulation at G2/M phase at 40 uM after 24 hrs by flow cytometry; format: functional; method in brief: as §1
SW-620 [21] = experiment: Cell cycle arrest in human SW620 cells assessed as accumulation at subG1 phase at 20 uM after 24 hrs by flow cytometry; format: functional; method in brief: as §1
SW-620 [22] = experiment: Antitumor activity against human SW620 cells in nude mouse assessed as tumor volume on day 12 at 50 mg/kg, […]; format: functional; settings: route intraperitoneal
SW-620 [23] = experiment: Antitumor activity against human SW620 cells in nude mouse assessed as tumor volume on day 5 at 50 mg/kg, […]; format: functional; settings: route intraperitoneal
HCT-116 [24] = experiment: Induction of caspase 3 cleavage in human HCT116 cells at 20 uM after 24 hrs; format: functional, cell-based
Method in brief: (§2)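 HCT116 cells treated for 24 h, lysed in RIPA buffer; 40 µg lysate resolved by 15% SDS–PAGE, blotted to PVDF, blocked in 5% milk/TBS-T. Primary antibodies 2 h at room temperature, HRP goat anti-rabbit secondary, chemiluminescent detection on X-ray film for PARP and caspase-3 cleavage.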

HCT-116 [25] = experiment: Induction of PARP cleavage in human HCT116 cells at 20 uM after 24 hrs; format: functional, cell-based; method in brief: as §2
HCT-116 [26] = experiment: Cell cycle arrest in human HCT116 cells assessed as accumulation at G2/M phase at 20 uM after 24 hrs by flow cytometry; format: functional; method in brief: as §1
SW-620 [27] = experiment: Cell cycle arrest in human SW620 cells assessed as accumulation at S phase at 20 uM after 24 hrs by flow cytometry; format: functional; method in brief: as §1
SW-620 [28] = experiment: Cell cycle arrest in human SW620 cells assessed as accumulation at S phase at 40 uM after 24 hrs by flow cytometry; format: functional; method in brief: as §1
SW-620 [29] = experiment: Cell cycle arrest in human SW620 cells assessed as accumulation at S phase at 30 uM after 24 hrs by flow cytometry; format: functional; method in brief: as §1
HCT-116 [30] = experiment: Cell cycle arrest in human HCT116 cells assessed as accumulation at subG1 phase at 30 uM after 24 hrs by flow cytometry; format: functional; method in brief: as §1
SW-620 [31] = experiment: Antitumor activity against human SW620 cells in nude mouse assessed as tumor volume on day 9 at 50 mg/kg, […]; format: functional; settings: route intraperitoneal
HCT-116 [32] = experiment: Cell cycle arrest in human HCT116 cells assessed as accumulation at G0/G1 phase at 30 uM after 24 hrs by flow cytometry; format: functional; method in brief: as §1
SW-620 [33] = experiment: Cell cycle arrest in human SW620 cells assessed as accumulation at G0/G1 phase at 20 uM after 24 hrs by flow cytometry; format: functional; method in brief: as §1
SW-620 [34] = experiment: Cell cycle arrest in human SW620 cells assessed as accumulation at subG1 phase at 30 uM after 24 hrs by flow cytometry; format: functional; method in brief: as §1

SMILES: CN1CCN(C(=O)ONC(=O)/C=C/c2ccccc2OC(=O)c2ccccc2)CC1
GI50 (HCT-116 [1]): 40.4 µM
GI50 [2]: 89.3 µM
GI50 (NCI-H23): 45.2 µM
GI50 (SK-OV-3): > 100 µM
GI50 (A549): > 100 µM

SMILES: O=C(/C=C/c1ccccc1OC(=O)c1ccccc1)NOC(=O)c1ccccc1
GI50 (HCT-116 [1]): 13.6 µM
GI50 [2]: 3.2 µM
GI50 (NCI-H23): 18.2 µM
GI50 (SK-OV-3): 12.9 µM
GI50 (A549): 8.8 µM

SMILES: COc1ccccc1/C=C/C(=O)NO
GI50 (HCT-116 [1]): 15.3 µM
GI50 [2]: 16.8 µM
GI50 (NCI-H23): 26.9 µM
GI50 (SK-OV-3): 48.8 µM
GI50 (A549): 53.5 µM

SMILES: CC(=O)ONC(=O)/C=C/c1ccccc1OC(=O)c1ccccc1
GI50 (HCT-116 [1]): 21.3 µM
GI50 [2]: 18.6 µM
GI50 (NCI-H23): 26.3 µM
GI50 (SK-OV-3): 16.8 µM
GI50 (A549): 30.2 µM

SMILES: O=C(/C=C/c1ccccc1OC(=O)c1ccccc1)NOC(=O)N1CCOCC1
Activity (HCT-116 [3]): 20.39%
Activity (HCT-116 [4]): 36.83%
Activity (SW-620 [5]): 22.33%
Activity (HCT-116 [6]): 26.88%
GI50 (HCT-116 [1]): 12.5 µM
Activity (HCT-116 [7]): 42.72%
Activity (SW-620 [8]): 12.7%
Activity [9]: Active
Activity (SW-620 [10]): 4.3 mm3
Activity (HCT-116 [11]): 31.06%
Activity (HCT-116 [12]): 22.05%
Activity (SW-620 [13]): 26.41%
Activity (HCT-116 [14]): 38.22%
Activity (SW-620 [15]): 89 mm3
Activity (SW-620 [16]): 33.34%
Activity (SW-620 [17]): 40.14%
Activity (SW-620 [18]): 46.46%
GI50 [2]: 5.8 µM
Activity (HCT-116 [19]): 32.36%
Activity (HCT-116 [20]): 42.06%
Activity (SW-620 [21]): 3.03%
Activity (SW-620 [22]): 45 mm3
Activity (SW-620 [23]): 1.4 mm3
Activity (HCT-116 [24]): Active
Activity (HCT-116 [25]): Active
Activity (HCT-116 [26]): 35.23%
Activity (SW-620 [27]): 27.79%
Activity (SW-620 [28]): 26.52%
GI50 (NCI-H23): 12.9 µM
GI50 (SK-OV-3): 12.7 µM
Activity (SW-620 [29]): 26.12%
Activity (HCT-116 [30]): 39.14%
Activity (SW-620 [31]): 17.3 mm3
Activity (HCT-116 [32]): 41.4%
GI50 (A549): 25.2 µM
Activity (SW-620 [33]): 48.88%
Activity (SW-620 [34]): 3.5%

SMILES: CN1CCN(C(=O)/C=C/c2ccccc2OC(=O)c2ccccc2)CC1
GI50 (HCT-116 [1]): > 100 µM
GI50 [2]: > 100 µM
GI50 (NCI-H23): > 100 µM
GI50 (SK-OV-3): > 100 µM
GI50 (A549): > 100 µM

The next lines start with results.

GI50 (HCT-116 [1]): 16.8 µM
GI50 (NCI-H23): 27.8 µM
GI50 (SK-OV-3): 50.4 µM
GI50 (A549): 55.2 µM
SMILES: O=C(/C=C/c1ccccc1O)NO
GI50 [2]: 49.8 µM

GI50 (HCT-116 [1]): > 100 µM
GI50 (NCI-H23): > 100 µM
GI50 (SK-OV-3): > 100 µM
GI50 (A549): > 100 µM
SMILES: O=C(Cl)/C=C/c1ccccc1OC(=O)c1ccccc1
GI50 [2]: > 100 µM

GI50 (HCT-116 [1]): > 100 µM
GI50 (NCI-H23): > 100 µM
GI50 (SK-OV-3): > 100 µM
GI50 (A549): > 100 µM
SMILES: CO/N=C/C=C/c1ccccc1OC(=O)c1ccccc1
GI50 [2]: > 100 µM

GI50 (HCT-116 [1]): 11.2 µM
GI50 (NCI-H23): 17.5 µM
GI50 (SK-OV-3): 35.3 µM
GI50 (A549): 44.9 µM
SMILES: O=C(/C=C/c1ccccc1OC(=O)c1ccccc1)NO
GI50 [2]: 20.2 µM

Activity (SW-620 [15]): 120.7 mm3
SMILES: C[C@H]1O[C@@H](n2cc(F)c(=O)[nH]c2=O)[C@H](O)[C@@H]1O [DOXIFLURIDINE]
Activity (SW-620 [10]): 15 mm3
Activity (SW-620 [22]): 77.9 mm3
Activity (SW-620 [23]): 3.8 mm3
Activity (SW-620 [31]): 41.4 mm3
